Entries after “also recorded” stand apart in the source; their conditions may differ.
Columns and labels:
primary microglia = conditions: LPS 100 ng/ml; cited from earlier work
[1] = molecular target: T1, serine racemase (SR) in PC-12 cells (Rattus norvegicus, UniProt Q76EQ0); test: CE-LIF measurement of intra-cellular D-Ser production in PC-12 cells; format: cell-based; conditions: for intra-cellular D-Ser production: 36 h, PC-12, n = 3
T1 sequence (Q76EQ0 1-333): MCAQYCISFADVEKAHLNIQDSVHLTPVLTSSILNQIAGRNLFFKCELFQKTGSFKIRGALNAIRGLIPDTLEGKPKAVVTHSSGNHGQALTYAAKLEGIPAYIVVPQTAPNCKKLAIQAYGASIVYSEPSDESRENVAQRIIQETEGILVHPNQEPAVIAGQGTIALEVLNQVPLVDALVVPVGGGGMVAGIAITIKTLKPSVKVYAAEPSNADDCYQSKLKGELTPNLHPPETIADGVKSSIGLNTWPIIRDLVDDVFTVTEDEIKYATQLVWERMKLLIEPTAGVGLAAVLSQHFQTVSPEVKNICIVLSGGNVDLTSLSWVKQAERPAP
How it was run: (§1)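 PC-12 cells were kept in RPMI-1640 with 10% horse serum and 5% FBS, and 1321N1 cells in DMEM with 10% FBS. […] Pellets were spiked with D-Arg internal standard, ACN-extracted, dried and FITC-labelled. CE-LIF used 0.5 mM HP-β-CD in 80 mM borate, pH 9.3.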

[2] = system: SR protein (monomer and dimer) in PC-12 cells; test: Western blot of SR protein expression in PC-12 cells; format: cell-based, rat; conditions: 36-h treatment; for expression of the SR dimer relative to control: normalized to β-actin, n=2
How it was run: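 Lysates were BCA-assayed, and 20 μg protein per lane was run on reducing 4–12% SDS-PAGE and moved to PVDF. Blots were blocked in 5% milk, probed with a […] SR antibody, then an HRP secondary, and detected by ECL. Bands were quantified by densitometry, normalised to β-actin, n=2.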

[3] = molecular target: purified recombinant human SR; conditions: cited from earlier work
[4] = molecular target: T2, serine racemase (SR) in C6 cells (Rattus norvegicus, UniProt Q76EQ0); test: CE-LIF measurement of intra-cellular D-Ser production in C6 cells; format: cell-based; conditions: for intra-cellular D-Ser production: 36 h, C6, n = 3
T2 sequence (Q76EQ0 1-333): T1 sequence (Q76EQ0 1-333)
How it was run: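 C6 cells in DMEM with L-Gln, 10% FBS and 1% penicillin/streptomycin were grown at 37 °C in 5% CO2 to >70% confluence. They were then incubated for 36 h in medium with substrate amino acid (0–20 mM) or inhibitor amino acid (0–8 mM), in triplicate. ACN extracts with D-Arg internal standard were FITC-labelled, then run by CE-LIF in 0.5 mM HP-β-CD/80 mM borate, pH 9.3. D-Ser was quantified by area ratio to FITC-D-Arg.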

[5] = system: SR purified from mouse brain; conditions: cited from earlier work
[6] = molecular target: T3, serine racemase (SR) in 1321N1 cells (Homo sapiens, UniProt Q9GZT4); test: CE-LIF measurement of intra-cellular D-Ser production in 1321N1 cells; format: cell-based; conditions: for intra-cellular D-Ser production: 36 h, 1321N1, n = 3
T3 sequence (Q9GZT4 1-340): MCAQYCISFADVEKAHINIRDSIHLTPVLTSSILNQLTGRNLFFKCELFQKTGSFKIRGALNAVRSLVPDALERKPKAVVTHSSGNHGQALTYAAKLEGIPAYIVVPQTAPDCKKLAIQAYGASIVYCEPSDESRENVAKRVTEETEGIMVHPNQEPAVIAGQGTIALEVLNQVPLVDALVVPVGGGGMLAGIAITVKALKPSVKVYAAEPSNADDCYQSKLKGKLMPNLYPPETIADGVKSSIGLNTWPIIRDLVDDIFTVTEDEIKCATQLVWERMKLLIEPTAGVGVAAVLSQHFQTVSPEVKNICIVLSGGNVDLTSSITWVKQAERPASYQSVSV
How it was run: as §1

[7] = molecular target: T4, serine racemase (SR) in HepG2 cells (Homo sapiens, UniProt Q9GZT4); test: CE-LIF measurement of intra-cellular D-Ser production in HepG2 cells; format: cell-based; conditions: for intra-cellular D-Ser production: 36 h, HepG2, n = 3
T4 sequence (Q9GZT4 1-340): T3 sequence (Q9GZT4 1-340)
How it was run: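 Medium for HepG2 was EMEM with 1% L-Gln, 10% FBS, 1% sodium pyruvate and 1% penicillin/streptomycin. Cells at >70% confluence (37 °C, 5% CO2) were exposed for 36 h to medium with substrate amino acid (0–20 mM) or inhibitor amino acid (0–8 mM), in triplicate. Cell extracts in ACN with D-Arg internal standard were FITC-derivatized. CE-LIF used 0.5 mM HP-β-CD in 80 mM borate, pH 9.3, with D-Ser quantified against FITC-D-Arg.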

lipopolysaccharide [LPS]
D-Ser levels in the incubation media (primary microglia): increased | expression of the dimeric form of SR (primary microglia): increased | increase in intra-cellular D-Ser concentration ([1]; PC-12, LPS 10 ng/ml in incubation media): 2.5 fold | increase in intra-cellular D-Ser concentration ([1]; PC-12, LPS 100 ng/ml in incubation media): 3.5 fold | expression of the SR dimer relative to control ([2]; PC-12, LPS 10 ng/ml): 1.2 fold | expression of the SR dimer relative to control ([2]; PC-12, LPS 100 ng/ml): 1.6 fold

NCC(=O)O [Gly, glycine]
intra-cellular D-Ser production ([1]; Gly 0.25 mM in media): 15.91 ± 1.72 | intra-cellular D-Ser production ([1]; Gly 0.50 mM in media): 13.86 ± 2.02 | intra-cellular D-Ser production ([1]; Gly 1.0 mM in media): 11.59 ± 2.43 | intra-cellular D-Ser production ([1]; Gly 2.0 mM in media): 8.30 ± 0.51 | intra-cellular D-Ser production ([1]; Gly 4.0 mM in media): 7.82 ± 0.49 | intra-cellular D-Ser production ([1]; Gly 6.0 mM in media): 4.64 ± 1.36 | intra-cellular D-Ser production ([1]; Gly 8.0 mM in media): 2.72 ± 0.44 | decrease in intra-cellular D-Ser ([1]; PC-12, 6 mM Gly): 77% | IC50 ([1]; read-out: IC50 for the Gly inhibition of SR, PC-12, 36 h, n = 3): 1.24 ± 0.39 mM | Ki [3]: 0.37 mM | reduction in intra-cellular D-Ser concentrations ([4]; C6, Gly 0.25 to 8.0 mM added to incubation buffer): 97% | intra-cellular D-Ser production ([4]; Gly 0.25 mM in media): 3.74 ± 0.12 | intra-cellular D-Ser production ([4]; Gly 0.50 mM in media): 3.49 ± 0.17 | intra-cellular D-Ser production ([4]; Gly 1.0 mM in media): 3.15 ± 0.13 | intra-cellular D-Ser production ([4]; Gly 2.0 mM in media): 1.69 ± 0.14 | intra-cellular D-Ser production ([4]; Gly 4.0 mM in media): 0.51 ± 0.11 | intra-cellular D-Ser production ([4]; Gly 6.0 mM in media): 0.41 ± 0.07 | intra-cellular D-Ser production ([4]; Gly 8.0 mM in media): 0.11 ± 0.07 | reduction in the D-Ser production ([5]; 2 mM Gly in incubation media): 80% | Ki ([5]; competitive inhibitor): 0.15 mM | reduction in intra-cellular D-Ser concentrations ([6]; 1321N1, Gly 0.25 to 8.0 mM added to incubation buffer): 35% | intra-cellular D-Ser production ([6]; Gly 0.25 mM in media): 9.05 ± 2.48 | intra-cellular D-Ser production ([6]; Gly 0.50 mM in media): 8.34 ± 2.16 | intra-cellular D-Ser production ([6]; Gly 1.0 mM in media): 7.38 ± 2.01 | intra-cellular D-Ser production ([6]; Gly 2.0 mM in media): 6.69 ± 1.80 | intra-cellular D-Ser production ([6]; Gly 4.0 mM in media): 6.53 ± 1.98 | intra-cellular D-Ser production ([6]; Gly 6.0 mM in media): 6.32 ± 1.83 | intra-cellular D-Ser production ([6]; Gly 8.0 mM in media): 6.29 ± 1.04 | IC50 ([6]; read-out: IC50 for the Gly inhibition of SR, 1321N1, 36 h, n = 3): 0.68 ± 0.15 mM | SR dimer or SR monomer expression relative to control ([2]; PC-12, Gly 6 mM): neither of these treatments produced a significant change; also recorded: without causing a significant change | intra-cellular D-Ser production ([7]; Gly 0.25 mM in media): 14.96 ± 0.91 | intra-cellular D-Ser production ([7]; Gly 0.50 mM in media): 13.85 ± 0.22 | intra-cellular D-Ser production ([7]; Gly 1.0 mM in media): 10.88 ± 0.17 | intra-cellular D-Ser production ([7]; Gly 2.0 mM in media): 10.77 ± 0.14 | intra-cellular D-Ser production ([7]; Gly 4.0 mM in media): 10.31 ± 0.32 | intra-cellular D-Ser production ([7]; Gly 6.0 mM in media): 8.60 ± 0.12 | intra-cellular D-Ser production ([7]; Gly 8.0 mM in media): 7.78 ± 0.27

N[C@@H](CO)C(=O)O [L-Ser, L-serine]
EC50 [1]: 5.41 ± 0.76 mM | intra-cellular D-Ser production ([1]; L-Ser 2 mM in media): 16.48 ± 1.72 | intra-cellular D-Ser production ([1]; L-Ser 4 mM in media): 21.97 ± 2.48 | intra-cellular D-Ser production ([1]; L-Ser 6 mM in media): 29.51 ± 4.93 | intra-cellular D-Ser production ([1]; L-Ser 8 mM in media): 31.46 ± 0.07 | intra-cellular D-Ser production ([1]; L-Ser 10 mM in media): 36.49 ± 1.64 | intra-cellular D-Ser production ([1]; L-Ser 15 mM in media): 38.01 ± 0.50 | intra-cellular D-Ser production ([1]; L-Ser 20 mM in media): 39.13 ± 0.36 | Km ([3]; read-out: Km for L-Ser): 4 mM | EC50 [4]: 9.37 ± 0.17 mM | increase in intra-cellular D-Ser levels ([4]; C6, L-Ser 2.0 to 20.0 mM added to incubation buffer): 533% | intra-cellular D-Ser production ([4]; L-Ser 2 mM in media): 2.91 ± 0.17 | intra-cellular D-Ser production ([4]; L-Ser 4 mM in media): 3.05 ± 0.08 | intra-cellular D-Ser production ([4]; L-Ser 6 mM in media): 3.60 ± 0.14 | intra-cellular D-Ser production ([4]; L-Ser 8 mM in media): 7.17 ± 0.27 | intra-cellular D-Ser production ([4]; L-Ser 10 mM in media): 10.63 ± 0.45 | intra-cellular D-Ser production ([4]; L-Ser 15 mM in media): 15.64 ± 0.10 | intra-cellular D-Ser production ([4]; L-Ser 20 mM in media): 16.07 ± 0.16 | Km ([5]; read-out: Km for L-Ser): 18 mM | EC50 [6]: 9.16 ± 0.27 mM | intra-cellular D-Ser production ([6]; L-Ser 2 mM in media): 8.13 ± 0.14 | intra-cellular D-Ser production ([6]; L-Ser 4 mM in media): 9.26 ± 1.00 | intra-cellular D-Ser production ([6]; L-Ser 6 mM in media): 9.46 ± 0.87 | intra-cellular D-Ser production ([6]; L-Ser 8 mM in media): 9.54 ± 0.82 | intra-cellular D-Ser production ([6]; L-Ser 10 mM in media): 19.57 ± 0.77 | intra-cellular D-Ser production ([6]; L-Ser 15 mM in media): 21.94 ± 0.18 | intra-cellular D-Ser production ([6]; L-Ser 20 mM in media): 22.31 ± 1.27 | SR dimer or SR monomer expression relative to control ([2]; PC-12, L-Ser 10 mM): neither of these treatments produced a significant change; also recorded: without causing a significant change | EC50 [7]: 7.87 ± 2.09 mM | increase in intra-cellular D-Ser levels ([7]; HepG2, L-Ser 2.0 to 20.0 mM added to incubation buffer): 50% | intra-cellular D-Ser production ([7]; L-Ser 2 mM in media): 15.48 ± 0.26 | intra-cellular D-Ser production ([7]; L-Ser 4 mM in media): 16.21 ± 0.21 | intra-cellular D-Ser production ([7]; L-Ser 6 mM in media): 17.53 ± 1.70 | intra-cellular D-Ser production ([7]; L-Ser 8 mM in media): 18.50 ± 1.48 | intra-cellular D-Ser production ([7]; L-Ser 10 mM in media): 20.10 ± 0.50 | intra-cellular D-Ser production ([7]; L-Ser 15 mM in media): 21.81 ± 0.35 | intra-cellular D-Ser production ([7]; L-Ser 20 mM in media): 26.28 ± 0.25

— paper PMC3270116 (Analytical Biochemistry, 2011)
